Bioassay records: PubChem BioAssay, The Scripps Research Institute Molecular Screening Center
The entries come from a sample that favours hits as a whole.
RORa inhibitor: inhibitors of orphan receptor RORA, primary screen, cell-based, luminescence. inhibition, % at 10 µM. Nuclear receptor ROR-alpha (Homo sapiens), P35398. 65,000 tested, 0.43% active. CHO-K1 Gal4-RORA LBD luciferase reporter. AID 561, 2006;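 active = inhibition above the mean of all tested compounds plus 3 SD, cut at about 52% in these data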;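 also: 0% = RORA-transfected cells with DMSO and 100% = mock-transfected cells lacking RORA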
Target sequence (P35398 whole entry, looked up, the tested form may be a part): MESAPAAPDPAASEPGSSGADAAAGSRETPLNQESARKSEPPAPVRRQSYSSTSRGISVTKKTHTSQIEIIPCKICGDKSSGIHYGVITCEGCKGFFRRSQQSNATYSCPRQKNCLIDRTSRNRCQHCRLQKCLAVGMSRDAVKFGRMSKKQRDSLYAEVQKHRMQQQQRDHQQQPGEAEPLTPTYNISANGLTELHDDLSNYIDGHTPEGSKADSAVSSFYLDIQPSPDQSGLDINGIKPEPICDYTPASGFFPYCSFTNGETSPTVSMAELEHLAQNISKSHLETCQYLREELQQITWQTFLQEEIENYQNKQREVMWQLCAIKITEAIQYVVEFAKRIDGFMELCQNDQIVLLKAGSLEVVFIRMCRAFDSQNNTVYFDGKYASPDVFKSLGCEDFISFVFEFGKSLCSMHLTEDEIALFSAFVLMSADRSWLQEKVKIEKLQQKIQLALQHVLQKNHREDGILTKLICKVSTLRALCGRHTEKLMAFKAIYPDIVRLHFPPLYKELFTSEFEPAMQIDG
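Material: transiently transfected CHO-K1 cells, Gal4-DBD/human RORA-LBD fusion plus 5xGal4-luciferase reporter; doses: single concentration per compound, 10 µM final; incubation: 20 h at 37 °C; detection: luminescence from basal luciferase reporter expression; read-out: % inhibition of basal luciferase versus +RORA/-RORA DMSO controls; replication: tested once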
Starred values were filed as active, the others as inactive.

SMILES | RORa inhibitor
C/C(N)=C(/C#N)C(=O)COC(=O)c1cc(C)n(-c2ccc(F)cc2)c1C | -67
CC(=O)c1cccc(N=C2NC(=O)C(CO)(CO)S2)c1 | -7
Cc1cc(C(=O)CSc2nc3ccccc3[nH]2)c(C)n1C | -59
COc1cc(C(=O)Nc2nc(OC)c(-c3ccccc3)c(OC)n2)cc(OC)c1OC | -24
CCOC(=O)C1=C(C)NC(=O)NC1c1ccc(OC)c(Cl)c1 (stereo not drawn) | 14
CCOC(=O)Cc1csc(NC(=O)CSc2nc3cccnc3n2CC)n1 | -2
Cc1cc(C(=O)Nc2cccc(C(=O)O)c2)oc1C | 74*
CCOC(=O)C1C(C)=CC(=O)CC1c1ccco1 (stereo not drawn) | -3
O=c1[nH]cnc2c1sc(=S)n2-c1ccccc1 | 25
O=C(Nc1ccc(N2CCOCC2)c(Cl)c1)C1CCCCC1 | -49
Cn1nnc(NC(=O)CSc2nnnn2-c2ccc(F)cc2)n1 | 17
CC#CCCCC(=O)Nc1cccc(C(=O)O)c1 | -56
Cc1cc(C)n2nc(SCc3cc(=O)n4ccccc4n3)nc2n1 | -11
O=C1CCn2nc(-c3ccc(Cl)cc3)cc2N1 | -61
CCC(NC(=O)Nc1ncccc1C)(C(F)(F)F)C(F)(F)F | 2
COc1ccc(CCNC(=O)CN2CCC(C(N)=O)CC2)cc1 | -2
O=C1c2ccccc2C(=O)N1CCCCCc1nc(-c2ccccc2)no1 | 21
Cc1cc(C)c(C)c(S(=O)(=O)NCc2cccnc2)c1C | 12
c1ccc(Cc2nc(-c3ccccn3)no2)cc1 | -61
Cc1ccc(-n2c(CSc3nc(C)cc(C)n3)nnc2SCC(=O)Nc2nccs2)cc1 | 19
c1ccc(CSc2nnc(-c3cccs3)n2Cc2ccco2)cc1 | -3
COc1cc2[nH]c(=O)n(Cc3ccc(C(=O)NCC4CCCO4)cc3)c(=O)c2cc1OC (stereo not drawn) | 6
O=c1c2c3c(sc2nc2sc(C4CC4)nn12)CCCC3 | -54
O=S(=O)(NCC1CCCO1)c1ccc(Cl)c(C(F)(F)F)c1 (stereo not drawn) | 9
Cc1nn(C(=O)CN2C(=O)c3ccccc3C2=O)c(C)c1Br | -4
SMILES | RORa inhibitor
COc1ccc(-n2ncc3c(N(C)C4CCCCC4)ncnc32)cc1 | 76*
CC(C)CNS(=O)(=O)c1ccc(CCC(=O)N2CCN(Cc3ccccc3)CC2)cc1 | 14
Clc1cccc(-c2nc(-c3ccccn3)no2)c1 | 62*
Clc1ccc(-c2nnc(NC3=NCCCCC3)o2)cc1 | 65*
Clc1ccc(-n2ncc3c(NCC4CCCO4)ncnc32)cc1 (stereo not drawn) | -96
Cc1cc(C)n(S(=O)(=O)c2ccc3ccccc3c2)n1 | 18
COc1ccc(S(=O)(=O)N2CCCC(C(=O)Nc3cccc(C(C)=O)c3)C2)cc1 (stereo not drawn) | 20
c1ccc(-n2ncc3c(NC4CCCCCC4)ncnc32)cc1 | -77
O=C(CCc1ccccc1)Nc1nc2n(n1)C(c1ccccc1)CC(=O)N2 (stereo not drawn) | -16
c1ccc(-n2ncc3c(NCc4cccnc4)ncnc32)cc1 | -52
O=C1CCCCCN1Cc1nnc(SCc2nc3ccccc3s2)n1-c1ccccn1 | -61
O=S(=O)(Nc1nc2ccccc2nc1NCCN1CCOCC1)c1cccc(Cl)c1 | 6
COc1cccc(C(=O)c2sc(NC(C)C)nc2N)c1 | 57*
O=C(Nc1cccc(F)c1)Nc1ccccn1 | -61
Cc1cc(C(F)F)n2nc(C(=O)NCc3ccccc3F)nc2n1 | -1
CC(=O)c1cccc(NC(=O)c2cc(C(C)C)on2)c1 | -55
O=c1c2[nH]c3ccccc3c2ncn1C1CCCCC1 | -61
CCN(CC)S(=O)(=O)c1ccc(Nc2nc3ccccc3n3nnnc23)cc1 | -70
CCOC(=O)C1=C(C)SC2=NS(=O)(=O)CCN21 | 4
Cc1ccc(-c2csc(NC(=O)c3ccno3)n2)cc1 | -60
CCCCCOC(=O)c1[nH]c2c(c1C)C(=O)CC(c1ccco1)C2 (stereo not drawn) | 54*
O=C(O)c1cccc(COc2ccccc2Cl)c1 | 92*
Cc1cc(C(=O)CN2C(=O)c3ccccc3S2(=O)=O)c(C)n1CC1CCCO1 (stereo not drawn) | 62*
COc1cc(NS(=O)(=O)c2ccc(C)cc2)c2ncccc2c1 | 85*
Brc1ccc(-c2nc(-c3ccccc3)no2)o1 | -68
SMILES | RORa inhibitor
Cc1cc(-n2c(C)cc(C(=O)CSc3ncnc4ccccc34)c2C)no1 | 64*
COc1ccc(CNC(=O)CS(=O)Cc2nc(-c3ccc(C)cc3)oc2C)cc1 (stereo not drawn) | 0
CCOc1ccc(-c2cc(CCCC(=O)NCCCOC)no2)cc1 | 58*
CCOC(=O)N1CCN(Cc2cc(=O)oc3cc4c(cc23)CCC4)CC1 | 4
COc1ccc(-c2nsc3c(N4CCN(S(=O)(=O)c5ccccc5)CC4)ncnc23)cc1 | 14
CN1CCN(S(=O)(=O)c2ccc(Br)s2)CC1 | -63
Cc1nc2c(ccc3nc(NC(=O)c4ccc5c(c4)OCCO5)sc32)s1 | 8
CCOc1ccccc1N1CCN(C(=O)c2cc[n+]([O-])cc2)CC1 | -28
COc1ccc(OC)c(CNC(=O)C2CCN(S(=O)(=O)N3CCCC3)CC2)c1 | 26
O=C(c1ccco1)N(Cc1ccco1)c1ccc(O)cc1 | 14
CC(=O)Nc1cccc(NC(=O)Nc2ccc(C(C)=O)cc2)c1 | -20
Nc1nc(Cl)nc2c1ncn2[C@H]1C[C@H](O)[C@@H](CO)O1 | 69*
COc1ccc(S(=O)(=O)NCCc2ccc(F)cc2)cc1 | 14
O=c1[nH]c(CN2CCN(Cc3ccc4c(c3)OCO4)CC2)nc2sc3c(c12)CCC3 | 9
COc1cccc(C2c3c(oc4ccc(F)cc4c3=O)C(=O)N2CCCN2CCOCC2)c1 (stereo not drawn) | 11
CC1CC(C)CN(C(=O)CSc2nnc(-c3ccc(Cl)s3)o2)C1 (stereo not drawn) | -10
O=C(Nc1ccccc1N1CCOCC1)c1ccc2c(c1)C(=O)N(Cc1ccncc1)C2=O | -16
COCCNC(=O)CSCc1nc(-c2ccc(SC)cc2)oc1C | 89*
COc1cccc(-c2nc(CS(=O)(=O)CC(=O)N3CCN(C4CCCCC4)CC3)c(C)o2)c1 | 0
COc1ccc(NC(=O)c2ccccc2NS(C)(=O)=O)cc1OC | -2
CC(C)=C1C2C=CC1C1C(=O)N(c3ccc4c(c3)OCO4)C(=O)C21 (stereo not drawn) | -21
Cc1ccc(-c2nc(-c3ccccn3)no2)cc1 | 90*
COc1ccc(CN(CC(=O)NCC2CCCO2)C(=O)CCC(=O)Nc2cc(C)ccn2)cc1 (stereo not drawn) | -9
COc1ccc(NC(=O)c2c(NC(=O)CNCc3ccco3)sc3c2CCC3)c(OC)c1 | -23
Cc1oc(-c2ccc3c(c2)OCCO3)cc1C(=O)NC(CCC(=O)O)C(=O)O (stereo not drawn) | -1
SMILES | RORa inhibitor
CNc1ccccc1-n1ccc(-c2ccccc2)n1 | -16
Cc1ccccc1NC(=O)N1CCCC(c2nc(-c3ccc(F)cc3)no2)C1 (stereo not drawn) | 7
O=S(=O)(NCc1ccncc1)c1ccc(Br)s1 | 65*
CC(C)(C)c1ccc(-c2noc(CCC(N)=O)n2)cc1 | 88*
CCN(CC)C(=O)c1sc2nc(-c3ccc(OC)cc3)cn2c1C | -98
Cc1ccc(S(=O)(=O)NCc2ccncc2)cc1 | 56*
CCCC(=O)Nc1ccc2oc(-c3ccc(OC)c(Br)c3)nc2c1 | -80
COc1ccc(Cn2c(C3CC3)nc3ccc(NC(C)=O)cc3c2=O)cc1 | -77
CCOc1ccc(-c2noc(CCC(=O)O)n2)cc1 | 54*
Cc1nc2c(c(=O)n1CC1CCCO1)c1nc3ccccc3nc1n2CC(C)C (stereo not drawn) | 18
